Data reported in ChEMBL document CHEMBL2163271, “Antitumor agents 295. E-ring hydroxylated antofine and cryptopleurine analogues as antiproliferative agents: design, synthesis, and mechanistic studies” (J Med Chem, 2012).
pIC50: −log10 of the molar value. Calls of active or inactive are those of the source. The rule behind the calls is not given here.

System: not listed separately
Test: Cytotoxicity against human PC9IR cells assessed as cell viability after 48 hrs by SRB assay
Type: functional, cell-based
Conditions: not given
Outline: (§1)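 Human NSCLC lines (CL1-0, CL1-5, PC9, PC9IR) exposed to increasing compound concentrations for 48 h. Growth read by sulforhodamine B (SRB) staining, with IC50 in nM taken from the dose-response.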

Structure (SMILES) | pIC50
COc1ccc2c3c(c4cc(OC)c(OC)cc4c2c1)C[C@H]1CCCCN1C3 [CRYPTOPLEURINE] | 8.17

System: HCT-8
Test: Cytotoxicity against human HCT8 cells after 2 hrs by methylene blue staining-based spectrophotometric analysis
Type: functional, cell-based
Conditions: HCT-8, 2 h

Structure (SMILES) | pIC50
COc1ccc2c3c(c4cc(OC)c(OC)cc4c2c1)C[C@H]1CCCCN1C3 [CRYPTOPLEURINE] | 8.72

System: PC-9
Test: Cytotoxicity against human PC9 cells assessed as cell viability after 48 hrs by SRB assay
Type: functional, cell-based
Conditions: PC-9, 48 h
Outline: as §1

Structure (SMILES) | pIC50
COc1ccc2c3c(c4cc(OC)c(OC)cc4c2c1)C[C@H]1CCCCN1C3 [CRYPTOPLEURINE] | 8.26

System: not listed separately
Test: Cytotoxicity against human CL1-0 cells assessed as cell viability after 48 hrs by SRB assay
Type: functional, cell-based
Conditions: CL1-0, 48 h
Outline: as §1

Structure (SMILES) | pIC50
COc1ccc2c3c(c4cc(OC)c(OC)cc4c2c1)C[C@H]1CCCCN1C3 [CRYPTOPLEURINE] | 8.30

System: A549
Test: Cytotoxicity against human A549 cells assessed as cell viability after 48 hrs by SRB assay
Type: functional, cell-based
Conditions: A549, 48 h

Structure (SMILES) | pIC50
COc1ccc2c3c(c4cc(OC)c(OC)cc4c2c1)C[C@H]1CCCCN1C3 [CRYPTOPLEURINE] | 8.72

System: A549
Test: Downregulation of cyclin D protein expression in human A549 cells at 3.6 to 100 nM after 48 hrs by Western blot analysis
Type: functional, cell-based
Conditions: not given

Structure (SMILES) | Activity
COc1ccc2c3c(c4cc(OC)c(OC)cc4c2c1)C[C@H]1CCCCN1C3 [CRYPTOPLEURINE] | Active

System: A549
Test: Downregulation of HSP90 protein expression in human A549 cells at 3.6 to 100 nM after 48 hrs by Western blot analysis
Type: functional, cell-based
Conditions: not given
Outline: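 A549 cells treated with graded compound concentrations for 48 h. Whole-cell extracts were immunoblotted with antibody against HSP90.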

Structure (SMILES) | Activity
COc1ccc2c3c(c4cc(OC)c(OC)cc4c2c1)C[C@H]1CCCCN1C3 [CRYPTOPLEURINE] | Active

System: MRC5
Test: Cytotoxicity against human MRC5 cells assessed as cell viability after 48 hrs by SRB assay
Type: functional, cell-based
Conditions: MRC5, 48 h

Structure (SMILES) | pIC50
COc1ccc2c3c(c4cc(OC)c(OC)cc4c2c1)C[C@H]1CCCCN1C3 [CRYPTOPLEURINE] | 7.85

System: A549
Test: Cytotoxicity against human A549 cells after 2 hrs by methylene blue staining-based spectrophotometric analysis
Type: functional, cell-based
Conditions: A549, 2 h

Structure (SMILES) | pIC50
COc1ccc2c3c(c4cc(OC)c(OC)cc4c2c1)C[C@H]1CCCCN1C3 [CRYPTOPLEURINE] | 8.86

System: A549
Test: Downregulation of beta-catenin protein expression in human A549 cells at 3.6 to 100 nM after 48 hrs by Western blot analysis
Conditions: not given

Structure (SMILES) | Activity
COc1ccc2c3c(c4cc(OC)c(OC)cc4c2c1)C[C@H]1CCCCN1C3 [CRYPTOPLEURINE] | Active

System: KB
Test: Cytotoxicity against human KB cells after 2 hrs by methylene blue staining-based spectrophotometric analysis
Type: functional, cell-based
Conditions: not given

Structure (SMILES) | pIC50
COc1ccc2c3c(c4cc(OC)c(OC)cc4c2c1)C[C@H]1CCCCN1C3 [CRYPTOPLEURINE] | 8.82

System: DU-145
Test: Cytotoxicity against human DU145 cells after 2 hrs by methylene blue staining-based spectrophotometric analysis
Type: functional, cell-based
Conditions: DU-145, 2 h

Structure (SMILES) | pIC50
COc1ccc2c3c(c4cc(OC)c(OC)cc4c2c1)C[C@H]1CCCCN1C3 [CRYPTOPLEURINE] | 8.80

System: not listed separately
Test: Cytotoxicity against human CL1-5 cells assessed as cell viability after 48 hrs by SRB assay
Type: functional, cell-based
Conditions: CL1-5, 48 h
Outline: as §1

Structure (SMILES) | pIC50
COc1ccc2c3c(c4cc(OC)c(OC)cc4c2c1)C[C@H]1CCCCN1C3 [CRYPTOPLEURINE] | 8.74
